Source: ChEMBL document CHEMBL4371094, “Secondary Metabolites from the Fungus Dictyosporium sp. and Their MALT1 Inhibitory Activities” (J Nat Prod, 2019)
Calls of active or inactive are those of the source. The calls are words filed in the database; no cut-off is given here.

Experiments:
[1] = target: T1, Mucosa-associated lymphoid tissue lymphoma translocation protein 1 (Homo sapiens, UniProt Q9UDY8); experiment: Inhibition of full-length human GST-tagged MALT1 isoform A (824 residues) expressed in Escherichia coli using Ac-LRSR-MCA as substrate after 1 hr by fluorescence assay
T1 sequence (Q9UDY8 whole entry): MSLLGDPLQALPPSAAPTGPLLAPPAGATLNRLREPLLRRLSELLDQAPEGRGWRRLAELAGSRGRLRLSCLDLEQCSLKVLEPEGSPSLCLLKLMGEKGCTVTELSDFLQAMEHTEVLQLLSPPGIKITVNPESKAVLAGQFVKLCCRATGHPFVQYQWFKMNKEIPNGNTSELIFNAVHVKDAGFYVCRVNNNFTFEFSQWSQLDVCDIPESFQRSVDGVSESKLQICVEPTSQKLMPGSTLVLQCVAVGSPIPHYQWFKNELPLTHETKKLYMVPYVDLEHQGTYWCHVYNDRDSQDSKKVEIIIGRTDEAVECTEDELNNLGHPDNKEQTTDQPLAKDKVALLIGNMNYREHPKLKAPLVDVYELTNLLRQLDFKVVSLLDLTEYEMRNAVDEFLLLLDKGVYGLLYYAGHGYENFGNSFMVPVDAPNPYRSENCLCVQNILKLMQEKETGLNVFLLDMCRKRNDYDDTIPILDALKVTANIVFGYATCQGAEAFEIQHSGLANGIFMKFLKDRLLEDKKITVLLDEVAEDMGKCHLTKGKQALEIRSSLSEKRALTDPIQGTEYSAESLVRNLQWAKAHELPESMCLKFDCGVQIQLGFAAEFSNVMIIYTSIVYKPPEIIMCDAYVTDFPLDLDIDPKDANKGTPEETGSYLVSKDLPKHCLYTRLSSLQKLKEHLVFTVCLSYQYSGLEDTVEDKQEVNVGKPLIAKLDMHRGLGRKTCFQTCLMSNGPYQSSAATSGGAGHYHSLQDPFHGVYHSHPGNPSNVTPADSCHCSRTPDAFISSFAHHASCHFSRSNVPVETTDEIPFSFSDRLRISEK
Summary of the method: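 Recombinant MALT1-GST, 25 nM final, in buffer of 50 mM Tris HCl pH 7.5, 0.05% CHAPS, 1 mM DTT, 0.1 mM EGTA, 0.8 M sodium citrate. Started by adding 150 μM Ac-LRSR-MCA with compound (0−250 μM). 37 °C for 1 h, quenched with equal volume 0.2% SDS, AMC fluorescence read at ex 342/em 441 nm in quadruplicate. Prequenched background subtracted, normalized to vehicle control.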

[2] = target: T2, Mucosa-associated lymphoid tissue lymphoma translocation protein 1 (Homo sapiens) (UniProt Q9UDY8); experiment: Inhibition of full-length human GST-tagged MALT1 isoform A (824 residues) expressed in Escherichia coli at >100 uM in presence of AMC after 1 hr by fluorescence assay
T2 sequence (whole entry): T1 sequence (Q9UDY8 whole entry)

[3] = target: T2, Mucosa-associated lymphoid tissue lymphoma translocation protein 1 (Homo sapiens); experiment: Inhibition of full-length human GST-tagged MALT1 isoform A (824 residues) expressed in Escherichia coli at 100 uM using Ac-LRSR-MCA as substrate after 1 hr by fluorescence assay

Row | SMILES | IC50 [1] [µM] | inhibition [2] | inhibition [3]
1 | COC(=O)C1=CC(C)=COc2oc3cccc(O)c3c(=O)c21 | 32.1 | Active | 
2 | CC(C)[C@H](NC(=O)OCc1ccccc1)C(=O)N[C@@H](CCCNC(=N)N)C(=O)N1CCC[C@H]1C(=O)N[C@@H](CCCNC(=N)N)C(=O)CF | 0.016 |  | 
3 | COC(=O)C1=CC=COc2oc3cc(C)cc(O)c3c(=O)c21 | 50.9 | Active | 
4 | CCc1c(OC)cc2c(c1O)C(=O)CC[C@@H]2O |  |  | inactive
5 | COc1c(C)cc(O)c2c1[C@H](O)[C@]1(C(=O)C(CC=C(C)C)=CC[C@H]1O)C2=O |  |  | inactive
6 | COc1cc2c(c(O)c1[C@H](C)O)C(=O)CC[C@@H]2O |  |  | inactive
7 | CCc1c(OC)cc2c(c1O)C(=O)CC[C@@]21C[C@@H](O)C(=O)O1 |  |  | inactive

Further lines, results first:

Row | IC50 [1] [µM] | inhibition [2] | inhibition [3] | SMILES
8 |  |  | inactive | COC(=O)c1cccc2oc3cc(C)cc(O)c3c(=O)c12
9 |  |  | inactive | COC(=O)c1cc(O)cc2oc3cc(C)cc(O)c3c(=O)c12
10 |  |  | inactive | Cc1cc([C@@H]2C[C@H](O)C(=O)O2)c2c(=O)c3c(O)cccc3oc2c1
11 |  |  | inactive | COC(=O)c1cc(C)c(O)c2oc3cccc(O)c3c(=O)c12
12 |  |  | inactive | Cc1cc(CO)c2c(=O)c3c(O)cccc3oc2c1
